pIC50: −log10 of the molar value. Converted amounts (≈) assume the structure as drawn. One block for each compound: values may come before it. The source made the active and inactive calls. The rule behind the calls is not given here.
How the values were obtained:
[1] = Kinetic solubility in phosphate buffer at pH 7.4; type: physicochemical
[2] = Thermodynamic solubility in phosphate buffer at pH 7.4 after 72 hrs; type: physicochemical; details: read-out: Therm_solubility
[3] = Protein binding in LB assay broth (above 30 kDa) by ultra filtration method; type: ADME; details: read-out: PB (converted)
[4] = Kinetic solubility in water; type: physicochemical
[5] = Thermodynamic solubility in water after 72 hrs; type: physicochemical; details: read-out: Therm_solubility
Staphylococcus aureus [6] = assay: Antibacterial activity against methicillin-susceptible Staphylococcus aureus ATCC 25923 up to 64 ug/ml after 24 hrs by broth dilution assay; type: functional, organism-based
In short: (§1)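 Triplicate broth microdilution in LB and MH broths. Overnight LB cultures were diluted 40-fold into fresh broth and shaken 1 h at 37 °C to mid-log (OD600 ≈ 0.6). They were then diluted to 5 × 10⁵ cfu/mL into 2-fold serial dilutions from 64 to 0.03 µg/mL (≤1.28% DMSO) and held 24 h at 37 °C. MIC is the lowest concentration with no visible growth. Tetracycline, vancomycin and colistin served as positive controls.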

Enterococcus faecalis [7] = assay: Antibacterial activity against Enterococcus faecalis VanB ATCC 51299 up to 64 ug/ml after 24 hrs by broth dilution assay; type: functional, organism-based; in short: as §1
Escherichia coli [8] = assay: Antibacterial activity against Escherichia coli ATCC 25922 up to 64 ug/ml after 24 hrs by broth dilution assay; type: functional, organism-based; in short: as §1
Klebsiella pneumoniae [9] = assay: Antibacterial activity against Klebsiella pneumoniae ATCC 700603 up to 64 ug/ml after 24 hrs by broth dilution assay; type: functional, organism-based; in short: as §1
Pseudomonas aeruginosa [10] = assay: Antibacterial activity against Meropenem-resistant Pseudomonas aeruginosa up to 64 ug/ml after 24 hrs by broth dilution assay; type: functional, organism-based
In short: (§2)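 Triplicate broth microdilution in LB and in MH broth. Overnight LB cultures diluted 40-fold into fresh broth, shaken 1 h at 37 °C to mid-log (OD600 ≈ 0.6), then diluted to 5 × 10⁵ cfu/mL. Added to 2-fold serial dilutions, 64 to 0.03 µg/mL, with DMSO at most 1.28%. Incubated 24 h at 37 °C; MIC is the lowest concentration with no visible growth. Tetracycline, vancomycin and colistin served as positive controls.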

Acinetobacter baumannii [11] = assay: Antibacterial activity against Meropenem-resistant Acinetobacter baumannii up to 64 ug/ml after 24 hrs by broth dilution assay; type: functional, organism-based; in short: as §2
Staphylococcus aureus [12] = assay: Antibacterial activity against methicillin-susceptible Staphylococcus aureus ATCC 25923 after 24 hrs by disc diffusion assay; type: functional, organism-based
In short: (§3)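 LB broth cultures were grown to mid-log (OD600 ≈ 0.6) as for broth MIC and streaked as lawns on LB agar. Sterile filter paper discs were loaded with 10 µL of 2-fold serial dilutions (32 to 1 µg/mL) and placed on the lawns. Inhibition zones were measured after 24 h at 37 °C.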

Enterococcus faecalis [13] = assay: Antibacterial activity against Enterococcus faecalis VanB ATCC 51299 after 24 hrs by disc diffusion assay; type: functional, organism-based; in short: as §3
Escherichia coli [14] = assay: Antibacterial activity against Escherichia coli ATCC 25922 after 24 hrs by disc diffusion assay; type: functional, organism-based; in short: as §3
Klebsiella pneumoniae [15] = assay: Antibacterial activity against Klebsiella pneumoniae ATCC 700603 after 24 hrs by disc diffusion assay; type: functional, organism-based; in short: as §3
Pseudomonas aeruginosa [16] = assay: Antibacterial activity against Meropenem-resistant Pseudomonas aeruginosa after 24 hrs by disc diffusion assay; type: functional, organism-based
In short: (§4)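 LB-broth overnight cultures diluted 40-fold into fresh LB, shaken 1 h at 37 °C, to mid-log (OD600 ≈ 0.6). Lawn streaked on LB agar. Sterile filter-paper discs loaded with 10 µL of 2-fold serial dilutions, 32 to 1 µg/mL. Discs placed on plates, 24 h at 37 °C, then zone of inhibition measured.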

Acinetobacter baumannii [17] = assay: Antibacterial activity against Meropenem-resistant Acinetobacter baumannii after 24 hrs by disc diffusion assay; type: functional, organism-based; in short: as §4
Staphylococcus aureus [18] = assay: Antibacterial activity against methicillin-susceptible Staphylococcus aureus ATCC 25923 compound formulated with carboxymethylcellulose; type: functional, organism-based
Escherichia coli [19] = assay: Antibacterial activity against Escherichia coli ATCC 25922 compound formulated with carboxymethylcellulose; type: functional, organism-based
Pseudomonas aeruginosa [20] = assay: Antibacterial activity against Pseudomonas aeruginosa ATCC 10145 compound formulated with carboxymethylcellulose; type: functional, organism-based
Bacillus subtilis = assay: Antibacterial activity against Bacillus subtilis ATCC 6051 compound formulated with carboxymethylcellulose; type: functional, organism-based
HepG2 = assay: Cytotoxicity against human HepG2 cells after 24 hrs by MTT assay; type: cell-based; details: HepG2, 24 h
HEK293 = assay: Cytotoxicity against HEK293 cells after 24 hrs by MTT assay; type: cell-based; details: Homo sapiens, HEK293, 24 h

solubility kinetic [1]: 150 µg/mL (≈ 559 µM)
solubility thermodynamic at 72 h [2]: 898 µg/mL (≈ 3350 µM)
fraction unbound [3]: 0.93
solubility kinetic [4]: 150 µg/mL (≈ 559 µM)
solubility thermodynamic at 72 h [5]: 175 µg/mL (≈ 652 µM)
Structure (SMILES): Cc1cc(=O)n2nc(CC(=O)c3ccccc3)[nH]c2n1 [ESSRAMYCIN]

Structure (SMILES): Cc1cc(=O)n2nc(CC(=O)c3ccccc3)nc2[nH]1 [ESSRAMYCIN]
inhibition (Staphylococcus aureus [6]): inactive
inhibition (Enterococcus faecalis [7]): inactive
inhibition (Escherichia coli [8]): inactive
inhibition (Klebsiella pneumoniae [9]): inactive
inhibition (Pseudomonas aeruginosa [10]): inactive
inhibition (Acinetobacter baumannii [11]): inactive
inhibition (Staphylococcus aureus [12]): inactive
inhibition (Enterococcus faecalis [13]): inactive
inhibition (Escherichia coli [14]): inactive
inhibition (Klebsiella pneumoniae [15]): inactive
inhibition (Pseudomonas aeruginosa [16]): inactive
inhibition (Acinetobacter baumannii [17]): inactive
inhibition (Staphylococcus aureus [18]): inactive
inhibition (Escherichia coli [19]): inactive
inhibition (Pseudomonas aeruginosa [20]): inactive
inhibition (Bacillus subtilis): inactive
pIC50 (HepG2): < 3.70
pIC50 (HEK293): < 3.70
